The record followed here is ChEMBL document CHEMBL4699545, “Non-cytotoxic 1,2,3-triazole tethered fused heterocyclic ring derivatives display Tax protein inhibition and impair HTLV-1 infected cells” (Bioorg Med Chem, 2020).

The subject of data set [1] is MT2. Nature of the data set: Cytotoxicity against human MT2 cells infected with HTLV-1 assessed as reduction in metabolic activity at 50 uM incubated for 72 hrs in presence of resazurin by resazurin reduction method relative to control. In kind it is functional. The procedure, abridged: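 MT-2 cells incubated with compound at a final 50 µM in 0.5% DMSO for 72 h at 37 °C, 5% CO₂. Resazurin (10 µM) was added for the final 4 h and fluorescence read at 590 nm; medium-only wells gave background. RFU normalized between 0.5% DMSO (0) and 20 µM etoposide (100) controls. Three independent days.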

Data set [2] concerns MT2. Nature of the data set: Cell cycle arrest in human MT2 cells infected with HTLV-1 assessed as accumulation at S phase at 50 uM incubated for 72 hrs by RNaseA/propidium iodide staining based FACSCalibur flow cytometry. In kind it is functional. The gist of the method: (§1)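 MT-2 cells (3 × 10⁵/well) exposed to compound (300 µM stock, 100 µl added to 500 µl cells) for 72 h at 37 °C, 5% CO₂. Cells were PBS-washed and fixed in ice-cold 70% ethanol overnight at -20 °C, then RNase A treated 30 min at 37 °C and PI stained. 10,000 events were acquired and phase percentages modelled. Triplicate, mean ± SD; one-way ANOVA/Tukey versus 0.5% DMSO.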

Data set [3] has as its system MT2. Nature of the data set: Cell cycle arrest in human MT2 cells infected with HTLV-1 assessed as accumulation at G0/G1 phase at 50 uM incubated for 72 hrs by RNaseA/propidium iodide staining based FACSCalibur flow cytometry. In kind it is functional. The gist of the method:
as §1

For data set [4], the system named is MT2. Nature of the data set: Cell cycle arrest in human MT2 cells infected with HTLV-1 assessed as accumulation at G2/M phase at 50 uM incubated for 72 hrs by RNaseA/propidium iodide staining based FACSCalibur flow cytometry. In kind it is functional. The procedure, abridged:
as §1
A general note: Flow cytometry measures light scatter and fluorescence of single cells or particles in a stream.

The test system of the next data set is Huh-7. Nature of the data set: Cytotoxicity against human Huh-7 cells assessed as reduction in cell viability by measuring viability index at 50 uM after 72 hrs in presence of resazurin by resazurin reduction method. In kind it is cell-based. The note with it: huh-7, 72 h. The procedure, abridged: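 Huh-7 cells (3.6 × 10⁴ cells/mL) were exposed to twofold serial dilutions in PBS, 10 points from 50 µM, for 72 h at 37 °C, 5% CO₂. Resazurin (10 µM) was added for the final 4 h and fluorescence read. Viability = RFU treated / mean RFU of 0.5% DMSO wells.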
A general note: Alamar Blue is a resazurin reagent that responds to reducing activity.

The test system of data set [5] is MT2. Nature of the data set: Induction of apoptosis in human MT2 cells infected with HTLV-1 assessed as activation of caspase-3/7 at 50 uM measured after 72 hrs by CellEvent caspase 3/7 green detection reagent based assay. In kind it is functional, cell-based. The procedure, abridged:
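MT-2 cells (3 × 10⁵/well) were exposed to compound (300 µM stock, 100 µl into 500 µl) for 72 h at 37 °C, 5% CO₂. CellEvent caspase-3/7 green reagent was added for 45 min at room temperature in the dark. 10,000 events were acquired, and the percentage of active caspase-3/7⁺ cells was taken within an FSC/SSC live-cell gate. Triplicate, mean ± SD, ANOVA/Tukey versus 0.5% DMSO.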

In data set [6] the test system is MT2. Nature of the data set: Induction of apoptosis in human MT2 cells infected with HTLV-1 at 50 uM measured after 72 hrs by annexinV-Cy5/propidium iodide staining based FACSCalibur flow cytometry. In kind it is functional, cell-based. The gist of the method: (§2)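 MT-2 cells (3 × 10⁵/well) were treated for 72 h at 37 °C, 5% CO₂, then stained with annexin-V Cy5/PI per kit. Within an FSC/SSC live-cell gate, total annexin-V⁺ cells (early PI⁻ plus late PI⁺) were counted by flow cytometry. 0.5% DMSO served as negative control and etoposide 20 µM as positive. Triplicate, mean ± SD, ANOVA/Tukey.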

Data set [7] has as its system MT2. Briefly: Induction of apoptosis in human MT2 cells infected with HTLV-1 at 50 uM measured after 72 hrs by annexinV-Cy5/propidium iodide staining based FACSCalibur flow cytometry (reference value: 18.7 +/- 5.33 %). In kind it is functional. The gist of the method:
as §2

A short description of data set [8]: Effect on HTLV-1 Tax expression in lentiviral pLVX-TET3G transduced human Jurkat LTR-GFP inducible Tax assessed as doxycyclin-treated GFP negative PI positive dead cells at 50 uM after 72 hrs by flow cytometry (reference value: 16.82 +/- 3.37 %).
Data set [9] concerns MT2. Nature of the data set: Cytotoxicity against human MT2 cells infected with HTLV-1 assessed as reduction in metabolic activity at 20 uM incubated for 72 hrs in presence of resazurin by resazurin reduction method. In kind it is functional, cell-based. The procedure, abridged: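 Reference etoposide at 20 µM (final, 0.5% DMSO) served as the positive control in the MT-2 resazurin screen. Cells were incubated 72 h, with 10 µM resazurin added for the last 4 h, and fluorescence read at 590 nm. Three independent days.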

The subject of data set [10] is MT2. Nature of the data set: Cell cycle arrest in human MT2 cells infected with HTLV-1 assessed as accumulation at G2/M phase at 20 uM incubated for 72 hrs by RNaseA/propidium iodide staining based FACSCalibur flow cytometry. In kind it is functional. The procedure, abridged: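 Etoposide 20 µM used as reference in MT-2 cell cycle assay: 3 × 10⁵ cells/well, 72 h at 37 °C. Ethanol fixation (70%, overnight -20 °C), RNase A 30 min at 37 °C, then PI staining. 10,000 events acquired by flow cytometry and G0/G1, S and G2/M fractions modelled. Triplicate, mean ± SD.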

Active and inactive are the calls of the source. No cut-off for these calls is given here. Some results are limits rather than exact numbers.

`O=C(Cn1cc(CSc2nc3ccccc3[nH]2)nn1)N1CCN(Cc2ccccc2)CC1`: in the data set with MT2 [1], the inhibition at 50 µM is at least 70%. In addition, the outcome in the data set on MT2 [2], in the data set on MT2 [3] and with MT2 [4] was inactive.

Consider `O=C1c2ccccc2C(=O)N1Cc1cn(CCNc2ccnc3cc(Cl)ccc23)nn1`, for which the inhibition at 50 µM with MT2 [1] is at least 70%. Further, the outcome with MT2 [2] was Active. In addition, the Growth_index in the data set on Huh-7 stood at 0.85.

In the case of `Cc1cc(=O)oc2cc(OCc3cn(CC4CCN(Cc5ccccc5)CC4)nn3)ccc12`, the inhibition at 50 µM with MT2 [1] was at least 70%. Besides, the result in the data set on MT2 [2], in the data set on MT2 [3] and in the data set with MT2 [4] was inactive. Moreover, the result with MT2 [5] and with MT2 [6] was Active. Also, the Activity in the data set with MT2 [7] amounted to 39.96%. In addition, in the data set with Huh-7, the Growth_index was determined as 0.61.

Regarding `O=C(Cn1cc(CNc2ncnc3ccccc23)nn1)N1CCN(Cc2ccccc2)CC1`, in the data set with MT2 [1], the inhibition at 50 µM is at least 70%. The result in the data set on MT2 [2], in the data set on MT2 [3] and with MT2 [4] was inactive.

`c1ccc(CN2CCC(Cn3cc(CNc4ncnc5ccccc45)nn3)CC2)cc1`: the inhibition at 50 µM with MT2 [1] is at least 70%. The outcome with MT2 [2], with MT2 [3] and with MT2 [4] was inactive.

With `COc1cc2ncnc(NCc3cn(CC4CCN(Cc5ccccc5)CC4)nn3)c2cc1OC`, in the data set with MT2 [1], the inhibition at 50 µM is at least 70%. Further, the result in the data set on MT2 [2], in the data set on MT2 [3] and with MT2 [4] was inactive. Further, the result in the data set with MT2 [5] and in the data set on MT2 [6] was Active. Further, the Growth_index with Huh-7 came out at 0.65.

As for `Clc1ccc2c(NCCn3cc(CNc4ncnc5ccccc45)nn3)ccnc2c1`, in the data set with MT2 [1], the inhibition at 50 µM is at least 70%. The outcome in the data set with MT2 [2], with MT2 [3] and with MT2 [4] was inactive. The result in the data set with MT2 [5] and with MT2 [6] was Active. Besides, the Growth_index in the data set on Huh-7 came to 0. In data set [8], the “GFP-PI+ dead cells %” value turned out to be 44.88%.

For the molecule `COc1cc([C@@H]2c3cc4c(cc3[C@@H](O[C@@H]3O[C@@H]5CO[C@@H](C)O[C@H]5[C@H](O)[C@H]3O)[C@H]3COC(=O)[C@H]23)OCO4)cc(OC)c1O`, in the data set on MT2 [9], the inhibition entry is “Active”. Further, the outcome in the data set with MT2 [10] was inactive.

With `COc1cc2ncnc(NCc3cn(CCNc4ccnc5cc(Cl)ccc45)nn3)c2cc1OC`, in the data set with MT2 [1], the inhibition at 50 µM was at least 70%. Also, the outcome in the data set on MT2 [2], in the data set with MT2 [3] and in the data set with MT2 [4] was inactive. Further, the result with MT2 [5] and in the data set on MT2 [6] was Active. Moreover, the Growth_index in the data set on Huh-7 was 0. The “GFP-PI+ dead cells %” value in data set [8] turned out to be 90.98%.

As usually defined, the inhibition is the percentage by which the read-out fell short of the control.
